Experimental data: ChEMBL document CHEMBL1122544, “Azasteroids as inhibitors of rat prostatic 5 alpha-reductase” (J Med Chem, 1984)

biological target: T1, 3-oxo-5-alpha-steroid 4-dehydrogenase 1 (Rattus norvegicus) (UniProt P24008); experiment: In vitro inhibitory activity against rat prostatic 5-alpha-reductase (150 ng/tube)
T1 sequence (whole entry): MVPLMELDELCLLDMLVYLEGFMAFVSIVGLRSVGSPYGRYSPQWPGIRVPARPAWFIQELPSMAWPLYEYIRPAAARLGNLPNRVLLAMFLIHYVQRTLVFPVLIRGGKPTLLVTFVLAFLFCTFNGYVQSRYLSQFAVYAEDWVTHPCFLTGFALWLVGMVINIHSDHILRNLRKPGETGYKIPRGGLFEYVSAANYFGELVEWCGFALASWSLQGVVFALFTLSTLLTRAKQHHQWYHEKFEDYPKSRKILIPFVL
How it was run: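 Rat prostatic enzyme preparation incubated with radioactive T and excess NADPH in 0.21 mL medium; 150 ng steroid per incubation (approx. 2 μM). Read-out is percent prevention of [³H]T conversion to [³H]DHT vs. control incubation without inhibitor. Duplicate assays, progesterone (150 ng) or a reference azasteroid (25 ng) as positive controls; most values single, separate determinations, approximate.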

Structure (SMILES)	inhibition
CC12CCNC(=O)C1CCC1C2CCC2(C)C1CC[C@@H]2O (some centres not stated)	0%
CN1C(=O)CCC2(C)C3CCC4(C)/C(=C/C(=O)O)CCC4C3CCC12 (configuration not stated)	92%
CN1C(=O)CC[C@@]2(C)C1CC[C@@H]1[C@@H]2CC[C@@]2(C)[C@H]1CC[C@@]21CCCO1 (some centres not stated)	81%
CCN(CC)C(=O)[C@H]1CCC2C3CCC4N(C)/C(=N/O)CCC4(C)C3CCC21C (some centres not stated)	77%
CC(=O)O[C@H]1CCC2C3CC[C@H]4NC(=O)CCCC4(C)C3CCC21C (some centres not stated)	94%
CC(=O)O[C@H]1CCC2C3CC[C@H]4CC(=O)NCC4(C)C3CCC21C (some centres not stated)	35%
CC(=O)O[C@H]1CCC2C3CC[C@H]4CNC(=O)CC4(C)C3CCC21C (some centres not stated)	0%
CC(=O)[C@H]1CC[C@H]2[C@@H]3CC[C@H]4CS(=O)(=O)C[C@]4(C)[C@H]3CC[C@]12C (stereo in doubt; 42)	13%
CCN(CC)C(=O)C(C)[C@H]1CC[C@H]2[C@@H]3CCC4N(C)C(=O)CC[C@]4(C)[C@H]3CC[C@]12C (some centres not stated)	83%
CCN(CC)C(=O)CCC(C)[C@H]1CC[C@H]2[C@@H]3CCC4N(C)C(=O)CC[C@]4(C)[C@H]3CC[C@]12C (some centres not stated)	100%
CCN(CC)C(=O)[C@H]1CC[C@H]2[C@@H]3CC[C@H]4N(C)C(=O)CC[C@]4(C)[C@H]3CC[C@]12C	99%
CN1C(=O)CC[C@@]2(C)C1CC[C@H]1[C@@H]3CC[C@H](C(=O)O)[C@@]3(C)CC[C@@H]12 (some centres not stated)	90%
CCN(CC)C(=O)[C@H]1CCC2C3CC[C@H]4N(C)C(=O)[C@H](O)CC4(C)C3CCC21C (some centres not stated)	46%
CC(=O)N[C@H]1CCC2C3CCC4N(C)C(=O)CCC4(C)C3CCC21C (some centres not stated)	76%
CC(CCC(=O)O)[C@H]1CC[C@H]2[C@@H]3CCC4N(C)C(=O)CC[C@]4(C)[C@H]3CC[C@]12C (some centres not stated)	88%
CCOC(=O)C[C@H]1CC[C@H]2[C@@H]3CC[C@H]4N(C)C(=O)CC[C@]4(C)[C@H]3CC[C@]12C	88%
CCN(CC)C(=O)[C@H]1CCC2C3CCC4N(C)CCCC4(C)C3CCC21C (some centres not stated)	44%
CCN(CC)C(=O)[C@H]1CCC2C3CCC4N(NC)C(=O)CCC4(C)C3CCC21C (some centres not stated)	24%
CCN(CC)C(=O)[C@H]1CC[C@H]2[C@@H]3CC[C@@H]4N(C)C(=O)CC[C@]4(C)[C@H]3CC[C@]12C	7%
COC(=O)[C@H]1CCC2C3CC[C@H]4CC(=O)OCC4(C)C3CCC21C (some centres not stated)	0%
CCN(CC)C(=O)[C@H]1CCC2C3CCC4N(C)/C(=N\C)CCC4(C)C3CCC21C (some centres not stated)	49%

Structure (SMILES)	inhibition
CCN(CC)C(=O)[C@H]1CCC2C3CCC4N(CCO)C(=O)CCC4(C)C3CCC21C (some centres not stated)	0%
CN1C(=O)CCC2(C)C1=CCC1C2CCC2(C)C1CC[C@@H]2O (some centres not stated)	36%
COC(=O)CCC(C)[C@H]1CC[C@H]2[C@@H]3CCC4N(C)C(=O)CC[C@]4(C)[C@H]3CC[C@]12C (some centres not stated)	84%
CCCCCCCCNC(=O)[C@H]1CCC2C3CCC4N(C)C(=O)CCC4(C)C3CCC21C (some centres not stated)	100%
CC(O)[C@@]1(O)CC[C@H]2[C@@H]3CCC4N(C)C(=O)CC[C@]4(C)[C@H]3CC[C@@]21C (some centres not stated)	100%
CCN(CC)C(=O)[C@H]1CCC2C3CCC4N(C)C(=S)CCC4(C)C3CCC21C (some centres not stated)	50%
CCN(CC)C(=O)[C@H]1CCC2C3CCC4N(C)C(=O)C(=O)CC4(C)C3CCC21C (some centres not stated)	78%
CCN(CC)C(=O)[C@H]1CCC2C3CC[C@H]4N(C)C(=O)[C@@H](C)CC4(C)C3CCC21C (some centres not stated)	99%
CC(=O)[C@H]1CCC2C3CCC4N(C)C(=O)CCC4(C)C3CCC21C (some centres not stated)	100%
CCN(CC)C(=O)C[C@H]1CC[C@H]2[C@@H]3CCC4N(C)C(=O)CC[C@]4(C)[C@H]3CC[C@]12C (some centres not stated)	97%
CCN(CC)C(=O)[C@H]1CCC2C3CCC4N(C)C(=O)/C(=C/O)CC4(C)C3CCC21C (some centres not stated)	48%
CCN(CC)C(=O)[C@H]1CCC2C3CCC4N(C)C(=O)CC4(C)C3CCC21C (some centres not stated)	7%
CC(C)N(C(=O)[C@H]1CC[C@H]2[C@@H]3CCC4N(C)C(=O)CC[C@]4(C)[C@H]3CC[C@]12C)C(C)C (some centres not stated)	100%
CCN(CC)C(=O)[C@H]1CC[C@H]2[C@@H]3CC[C@@H]4NC(=O)CC[C@]4(C)[C@H]3CC[C@]12C	95%
CC(=O)O[C@H]1CCC2C3CC[C@H]4CN(C(C)=O)CCC4(C)C3CCC21C (some centres not stated)	33%
CC(O)[C@H]1CC[C@H]2[C@@H]3CCC4N(C)C(=O)CC[C@]4(C)[C@H]3CC[C@]12C (some centres not stated)	100%
CC(C(=O)O)[C@H]1CC[C@H]2[C@@H]3CCC4N(C)C(=O)CC[C@]4(C)[C@H]3CC[C@]12C (some centres not stated)	96%
C[C@]12CCC(=O)NC1CC[C@@H]1[C@@H]2CC[C@@]2(C)[C@H]1CC[C@@]21CCCO1 (some centres not stated)	68%
CN1C(=O)CCC2(C)C3CCC4(C)C(CC[C@@H]4C(N)=O)C3CCC12 (some centres not stated)	91%
CCCCCCCCCC[C@H]1CCC2C3CCC4N(C)C(=O)CCC4(C)C3CCC21C (some centres not stated)	7%
CN1C(=O)CCC2(C)C3CCC4(C)C(CC[C@@H]4CN)C3CCC12 (some centres not stated)	80%

Structure (SMILES)	inhibition
COC(=O)[C@H]1CCC2C3CCC4N(C)C(=O)CCC4(C)C3CCC21C (some centres not stated)	96%
CN1C(=O)CC[C@@]2(C)C1CC[C@H]1[C@@H]3CC[C@H](O)[C@@]3(C)CC[C@@H]12 (some centres not stated)	72%
CC12CCC(=O)NC1CCC1C2CCC2(C)C1CC[C@@H]2O (some centres not stated)	57%
CCN(CC)C(=O)[C@H]1CC[C@H]2[C@@H]3CC[C@H]4N(C)C(=O)C=C[C@]4(C)[C@H]3CC[C@]12C	63%
CC(=O)[C@H]1CC[C@H]2[C@@H]3CC[C@H]4CS(=O)(=O)C[C@]4(C)[C@H]3CC[C@]12C (stereo in doubt; 43)	13%
CCN(CC)C(=O)[C@H]1CC[C@H]2[C@@H]3CC[C@H]4NC(=O)C=C[C@]4(C)[C@H]3CC[C@]12C	74%
CC12COC(=O)C=C1CCC1C2CCC2(C)C1CC[C@]2(C)O (some centres not stated)	8%
CC(=O)[C@H]1CC[C@H]2[C@@H]3CC[C@H]4CS(=O)(=O)C[C@]4(C)[C@H]3CC[C@]12C (stereo in doubt; 44)	13%
CN1C(=O)CCC2C3CCC4(C)C(CC[C@@H]4O)C3CCC21 (some centres not stated)	81%
CC(=O)O[C@H]1CCC2C3CC[C@H]4CC(=O)NCCC4(C)C3CCC21C (some centres not stated)	0%
CC(=O)[C@H]1CCC2C3CCC4NC(=O)CCC4(C)C3CCC21C (some centres not stated)	100%
CCN(CC)C(=O)[C@H]1CCC2C3CCC4N(C)C(=N)CCC4(C)C3CCC21C (some centres not stated)	22%
CCN(CC)C(=O)[C@H]1CCC2C3CCC4N(c5ccccc5)C(=O)CCC4(C)C3CCC21C (some centres not stated)	5%
CC(=O)N[C@@H]1CC[C@H]2[C@@H]3CCC4N(C)C(=O)CC[C@]4(C)[C@H]3CC[C@]12C (some centres not stated)	87%
CCN1C(=O)CC[C@@]2(C)C1CC[C@@H]1[C@@H]2CC[C@@]2(C)[C@H]1CC[C@@]21CCCO1 (some centres not stated)	27%
CCN(CC)C(=O)[C@H]1CCC2C3CCC4N(C)C(=O)C5OC5C4(C)C3CCC21C (some centres not stated)	19%
CCN(CC)C(=O)/C=C1\CC[C@H]2[C@@H]3CCC4N(C)C(=O)CC[C@]4(C)[C@H]3CC[C@]12C (some centres not stated)	100%
CC(CO)[C@H]1CC[C@H]2[C@@H]3CCC4N(C)C(=O)CC[C@]4(C)[C@H]3CC[C@]12C (some centres not stated)	100%
CCNC(=O)[C@H]1CCC2C3CCC4N(C)C(=O)CCC4(C)C3CCC21C (some centres not stated)	83%
CC(=O)O[C@H]1CCC2C3CC[C@H]4CNC(=O)CCC4(C)C3CCC21C (some centres not stated)	0%
